Reference: ChEMBL document CHEMBL1147285, “A mammalian cell agar-diffusion assay for the detection of toxic compounds” (J Nat Prod, 1989)
The source made the active and inactive calls. The rule behind the calls is not given here. Numbered stars: 1 amine (or outer) side, 2 acyl side, 3 side chain; on linkers, the order of the positions; unused ones are H or OH. Bridge positions count the residues as written; N and C are the ends. Square brackets hold non-standard residues; d marks the D form. Peptide text beside a SMILES is read from it. I, II: the chains in the order shown. Actinocin(1to9) = Cc1c2oc3c(C)ccc(C(=O)[*:2])c3nc-2c(C(=O)[*:1])c(N)c1=O; NMeV = CN[C@H](C(=O)O)C(C)C; Sar = CNCC(=O)O

How the values were obtained:
[1] = test system: HT-29; test: Antiproliferative activity against human HT-29 cells at 0.1 ug after 48 hrs by two-layer agar-diffusion method; type: functional; details: for zone of inhibition at 0.1 µg/disc: read-out: IZ
Method in brief: (§1)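 Compound (0.01-10 µg) spotted on Si gel pieces, air-dried, placed face down on 1.5% Noble agar in PBS-growth medium (20:80) for 60 min diffusion. After removal, cells (2 X 10^6/ml) in 0.3% low-temperature agarose overlaid; 48 h incubation. Cytotoxic zones shown by MTT (5 mg/ml in growth medium) over agarose; absence of zone scored as not detected.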

[2] = test system: P388; test: Antiproliferative activity against mouse P388 cells at 0.01 ug after 48 hrs by two-layer agar-diffusion method; type: functional; details: for zone of inhibition at 0.01 µg/disc: read-out: IZ; method in brief: as §1
[3] = test system: HT-29; test: Antiproliferative activity against human HT-29 cells at 0.01 ug after 48 hrs by two-layer agar-diffusion method; type: functional; details: for zone of inhibition at 0.01 µg/disc: read-out: IZ; method in brief: as §1
[4] = test system: HT-29; test: Antiproliferative activity against human HT-29 cells at 1 ug after 48 hrs by two-layer agar-diffusion method; type: functional; details: for zone of inhibition at 1 µg/disc: read-out: IZ; method in brief: as §1
[5] = test system: HT-29; test: Antiproliferative activity against human HT-29 cells at 10 ug after 48 hrs by two-layer agar-diffusion method; type: functional, cell-based; method in brief: as §1
[6] = test system: P388; test: Antiproliferative activity against mouse P388 cells after 48 hrs by MTT assay; type: functional, cell-based; details: P388, 48 h
Method in brief: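 Uncloned P-388 in RPMI 1640 + 10% horse serum, gentamicin 50 µg/ml; 200-µl cultures at 1 X 10' cells/ml with or without drug, 48 h exposure. MTT (5 mg/ml in medium, 75 µl) added for 90 min, formazan read at 570 nm; absorbance normalized to untreated wells; IC50 by linear regression of logit-transformed data.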

[7] = test system: P388; test: Antiproliferative activity against mouse P388 cells at 1 ug after 48 hrs by two-layer agar-diffusion method; type: functional; details: read-out: IZ; method in brief: as §1
[8] = test system: P388; test: Antiproliferative activity against mouse P388 cells at 0.1 ug after 48 hrs by two-layer agar-diffusion method; type: functional; details: for zone of inhibition at 0.1 µg/disc: read-out: IZ; method in brief: as §1
[9] = test system: HT-29; test: Antiproliferative activity against human HT-29 cells after 96 hrs by MTT assay; type: functional, cell-based; details: HT-29, 96 h
[10] = test system: HT-29; test: Antiproliferative activity against human HT-29 cells at 5 ug after 48 hrs by two-layer agar-diffusion method; type: functional; details: read-out: IZ; method in brief: as §1
[11] = test system: P388; test: Antiproliferative activity against mouse P388 cells at 5 ug after 48 hrs by two-layer agar-diffusion method; type: functional; details: read-out: IZ; method in brief: as §1

| Structure (SMILES) | Activity [1] | Activity [2] | Activity [3] | Activity [4] | Activity [5] | IC50 [6] | zone of inhibition at 1 µg/disc [7] [mm] | zone of inhibition at 0.1 µg/disc [8] [mm] | IC50 [9] | zone of inhibition at 1 µg/disc [4] [mm] | zone of inhibition at 0.1 µg/disc [1] [mm] | zone of inhibition at 0.01 µg/disc [2] [mm] | zone of inhibition at 0.01 µg/disc [3] [mm] | zone of inhibition at 5 µg/disc [10] [mm] | zone of inhibition at 5 µg/disc [11] [mm] | Activity [8] |
| --- | --- | --- | --- | --- | --- | --- | --- | --- | --- | --- | --- | --- | --- | --- | --- | --- |
| COc1cc(NS(C)(=O)=O)ccc1Nc1c2ccccc2nc2ccccc12 [AMSACRINE] | inactive | inactive | inactive | inactive | inactive | 229 nM | 20 | 10 | 559 nM |  |  |  |  |  |  |  |
| Nc1ncn([C@@H]2O[C@H](CO)[C@@H](O)[C@H]2O)c(=O)n1 [AZACITIDINE] | inactive | inactive | inactive |  |  | 5000 nM | 30 | 12.5 | 3800 nM | 20 |  |  |  |  |  |  |
| COc1cc2c(c(OC)c1OC)-c1ccc(OC)c(=O)cc1[C@@H](NC(C)=O)CC2 [COLCHICINE] |  |  |  |  |  | 24 nM | > 40 | 40 |  | > 40 | 40 | 17.5 | 25 |  |  |  |
| C=C1C(=O)O[C@H]2C[C@@H]1C(OC(C)=O)C/C(C)=C/CC/C(C)=C/CC[C@@]2(C)O (stereo partly drawn) [CRASSIN ACETATE] |  |  |  |  |  | 1 µg/mL | 9 |  | 0.26 µg/mL |  |  |  |  | 17 | 20 |  |
| Nc1ccn([C@@H]2O[C@H](CO)[C@@H](O)[C@@H]2O)c(=O)n1 [CYTARABINE] | inactive |  | inactive | inactive | inactive | 1230 nM | > 40 | 20 | 66 nM |  |  | 10 |  |  |  |  |
| Cc1c2oc3c(C)ccc(C(=O)N[C@@H]4C(=O)N[C@H](C(C)C)C(=O)N5CCC[C@H]5C(=O)N(C)CC(=O)N(C)[C@@H](C(C)C)C(=O)O[C@@H]4C)c3nc-2c(C(=O)N[C@@H]2C(=O)N[C@H](C(C)C)C(=O)N3CCC[C@H]3C(=O)N(C)CC(=O)N(C)[C@@H](C(C)C)C(=O)O[C@@H]2C)c(N)c1=O [DACTINOMYCIN] (I: T[dV]P[Sar][NMeV] / II: T[dV]P[Sar][NMeV]; ester I:1-I:C, II:1-II:C; linker I:N-II:N via Actinocin(1to9)) | inactive | inactive | inactive | inactive | inactive | 0.2 nM | 5 |  | 223 nM |  |  |  |  |  |  | inactive |
| COc1cccc2c1C(=O)c1c(O)c3c(c(O)c1C2=O)C[C@@](O)(C(C)=O)C[C@@H]3O[C@H]1C[C@H](N)[C@H](O)[C@H](C)O1 [DAUNORUBICIN] | inactive |  | inactive |  |  | 28 nM | 20 | 12.5 | 133 nM | 5 |  | 10 |  |  |  |  |
| COc1cccc2c1C(=O)c1c(O)c3c(c(O)c1C2=O)C[C@@](O)(C(=O)CO)C[C@@H]3O[C@H]1C[C@H](N)[C@H](O)[C@H](C)O1 [DOXORUBICIN] | inactive |  | inactive |  |  | 74 nM | 25 | 17.5 | 37 nM | 5 |  | 5 |  |  |  |  |
| CC[C@H]1CN2CCc3cc(OC)c(OC)cc3[C@@H]2C[C@@H]1C[C@H]1NCCc2cc(OC)c(OC)cc21 [EMETINE] |  |  | inactive |  |  | 7 nM | > 40 | 40 | 33 nM | 35 | 25 | 20 |  |  |  |  |
| O=c1[nH]cc(F)c(=O)[nH]1 [FLUOROURACIL] | inactive | inactive | inactive | inactive | inactive | 609 nM | > 40 | 15 | 690 nM |  |  |  |  |  |  |  |
| CN(Cc1cnc2nc(N)nc(N)c2n1)c1ccc(C(=O)N[C@@H](CCC(=O)O)C(=O)O)cc1 [METHOTREXATE] | inactive | inactive | inactive | inactive | inactive | 66 nM | 40 | 27.5 | 4400 nM |  |  |  |  |  |  |  |
| CO[C@@]12[C@H](COC(N)=O)C3=C(C(=O)C(C)=C(N)C3=O)N1C[C@@H]1N[C@@H]12 [MITOMYCIN] | inactive | inactive | inactive |  |  | 3000 nM | 25 | 5 | 99 nM | 10 |  |  |  |  |  |  |
| CO[C@H](C(=O)[C@@H](O)[C@@H](C)O)[C@@H]1Cc2cc3cc(O[C@H]4C[C@@H](O[C@@H]5C[C@@H](O)[C@H](O)[C@@H](C)O5)[C@H](O)[C@@H](C)O4)c(C)c(O)c3c(O)c2C(=O)[C@H]1O[C@H]1C[C@@H](O[C@@H]2C[C@@H](O)[C@@H](O[C@@H]3C[C@](C)(O)[C@H](O)[C@@H](C)O3)[C@@H](C)O2)[C@H](O)[C@@H](C)O1 [PLICAMYCIN] |  | inactive | inactive |  |  | 111 nM | 30 | 15 | 33 nM | 25 | 15 |  |  |  |  |  |
| COc1cc([C@@H]2c3cc4c(cc3[C@H](O)[C@H]3COC(=O)[C@H]23)OCO4)cc(OC)c1OC [PODOFILOX] |  |  |  |  |  | 5.9 nM | 40 | 32.5 | 11 nM | > 40 | > 40 | 12.5 | 25 |  |  |  |
| Nc1nc2[nH]cnc2c(=S)[nH]1 [THIOGUANINE] | inactive |  | inactive | inactive | inactive | 300 nM | > 40 | > 40 | 1240 nM |  |  | > 40 |  |  |  |  |
| CC[C@]1(O)C[C@@H]2CN(CCc3c([nH]c4ccccc34)[C@@](C(=O)OC)(c3cc4c(cc3OC)N(C)[C@H]3[C@@](O)(C(=O)OC)[C@H](OC(C)=O)[C@]5(CC)C=CCN6CC[C@]43[C@@H]65)C2)C1 [VINBLASTINE] |  |  |  |  |  | 0.7 nM | > 40 | 32.5 | 4 nM | 40 | 25 | 12.5 | 10 |  |  |  |
| CC[C@]1(O)C[C@H]2CN(CCc3c([nH]c4ccccc34)[C@@](C(=O)OC)(c3cc4c(cc3OC)N(C=O)[C@H]3[C@@](O)(C(=O)OC)[C@H](OC(C)=O)[C@]5(CC)C=CCN6CC[C@]43[C@@H]65)C2)C1 [VINCRISTINE] |  |  | inactive |  |  | 1.2 nM | > 40 | 32.5 | 7 nM | 30 | 15 | 12.5 |  |  |  |  |
